{"source": "ChEMBL document CHEMBL1126988", "about": "“Quinolone antibacterials containing the new 7-[3-(1-aminoethyl)-1- pyrrolidinyl] side chain: the effects of the 1-aminoethyl moiety and its stereochemical configurations on potency and in vivo efficacy” (J Med Chem, 1993)", "key": {"[1]": {"system": "Escherichia coli", "assay": "Antibacterial activity in vitro against Escherichia coli Vogel", "type": "functional", "method_in_brief": "(§1)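 Standard microtitration broth assay against a panel of 10 Gram-positive and Gram-negative organisms. MIC read in µg/mL and averaged over multiple experiments.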"}, "[2]": {"system": "Escherichia coli", "assay": "Antibacterial activity against Escherichia coli Vogel after oral administration in mouse", "type": "functional"}, "[3]": {"system": "Escherichia coli", "assay": "Antibacterial activity against Escherichia coli Vogel after subcutaneous administration in mouse", "type": "functional"}, "[4]": {"system": "Enterobacter cloacae", "assay": "Minimum inhibitory concentration in vitro against Enterobacter cloacae MA 2646", "type": "functional"}, "[5]": {"system": "Enterococcus faecalis", "assay": "Minimum inhibitory concentration was evaluated in vitro against Enterococcus faecalis MGH-2", "type": "functional", "method_in_brief": "as §1"}, "[6]": {"system": "Klebsiella pneumoniae", "assay": "Minimum inhibitory concentration was evaluated in vitro against Klebsiella pneumoniae MGH2", "type": "functional", "method_in_brief": "as §1"}, "[7]": {"species_on_record": "Mus musculus", "assay": "Compounds were evaluated for phototoxicity no-effect dose in mouse", "type": "functional", "method_in_brief": "(§2)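 Depilated female CD-1 mice, five per dose plus controls. Animals are dosed orally and then exposed daily to UV-A (320–400 nm) for 3 h, for up to 4 days or until a definite positive response. Redness or erythema relative to controls, read 24 h after irradiation, counts as positive. Reported as the highest dose with no effect (mg/kg).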"}, "[8]": {"system": "Providencia rettgeri", "assay": "Minimum inhibitory concentration was evaluated in vitro against Providencia rettgeri M1771", "type": "functional", "method_in_brief": "as §1"}, "[9]": {"system": "Pseudomonas aeruginosa", "assay": "Minimum inhibitory concentration was evaluated in vitro against Pseudomonas aeruginosa UI-18", "type": "functional", "method_in_brief": "as §1"}, "[10]": {"system": "Staphylococcus aureus", "assay": "Minimum inhibitory concentration was evaluated in vitro against Staphylococcus aureus H 228", "type": "functional", "method_in_brief": "as §1"}, "[11]": {"system": "Staphylococcus aureus", "assay": "Minimum inhibitory concentration was evaluated in vitro against Staphylococcus aureus UC 76", "type": "functional", "method_in_brief": "as §1"}, "[12]": {"system": "Streptococcus pneumoniae", "assay": "Minimum inhibitory concentration was evaluated in vitro against Streptococcus pneumoniae SV-1", "type": "functional", "method_in_brief": "as §1"}, "[13]": {"system": "Streptococcus pyogenes", "assay": "Minimum inhibitory concentration was evaluated in vitro against Streptococcus pyogenes C 203", "type": "functional", "method_in_brief": "as §1"}, "[14]": {"assay": "Compound was evaluated for clonogenic cytotoxicity against hamster V-79 cells; 50% Inhibition", "type": "functional, cell-based", "details": "Cricetulus griseus, V79", "method_in_brief": "(§3)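 Chinese hamster V-79 cells grown overnight, then drug-treated for 3 h at 37 °C. Medium is replaced with fresh medium and cells are incubated 5 days to allow colony formation. IC50 (µg/mL) is the concentration inhibiting colony formation by 50% relative to control.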"}, "[15]": {"species_on_record": "Mus musculus", "assay": "Compound was evaluated for phototoxicity no-effect dose in mouse", "type": "functional", "method_in_brief": "as §2"}, "[16]": {"assay": "Clonogenic cytotoxicity against hamster V-79 cells", "type": "functional, Cricetulus griseus, V79", "method_in_brief": "as §3"}, "[17]": {"system": "Streptococcus pyogenes", "assay": "Compound was evaluated in vivo for antibacterial activity for mouse protection against Streptococcus pyogenes C 203 after subcutaneous administration", "type": "functional", "details": "sc, read-out: PD50"}, "[18]": {"system": "Streptococcus pyogenes", "assay": "Compounds were evaluated in vivo for antibacterial activity for mouse protection against Streptococcus pyogenes C 203 after oral administration", "type": "functional"}, "[19]": {"target": "DNA gyrase (Escherichia coli, UniProt P0AES4+P0AES6)", "assay": "Inhibition against DNA gyrase", "type": "protein-complex assay"}, "[20]": {"details": "Staphylococcus aureus, read-out: MIC"}}, "data": [{"smiles": "CN[C@H](C)[C@@H]1CCN(c2nc3c(cc2F)c(=O)c(C(=O)O)cn3C2CC2)C1", "values": [{"measurement": "MIC", "setting": "[1]; Escherichia coli, read-out: MIC", "value": 0.1, "unit": "µg/mL"}, {"measurement": "ED50", "setting": "[2]; Escherichia coli, po, read-out: PD50", "value": 5, "unit": "mg/kg"}, {"measurement": "ED50", "setting": "[3]; Escherichia coli, sc, read-out: PD50", "value": 1, "unit": "mg/kg"}, {"measurement": "MIC", "setting": "[4]; Enterobacter cloacae, read-out: MIC", "value": 0.1, "unit": "µg/mL"}, {"measurement": "MIC", "setting": "[5]; Enterococcus faecalis, read-out: MIC", "value": 0.1, "unit": "µg/mL"}, {"measurement": "MIC", "setting": "[6]; Klebsiella pneumoniae, read-out: MIC", "value": 0.2, "unit": "µg/mL"}, {"measurement": "Dose", "setting": "[7]", "value": 30, "unit": "mg/kg"}, {"measurement": "MIC", "setting": "[8]; Providencia rettgeri, read-out: MIC", "value": 0.4, "unit": "µg/mL"}, {"measurement": "MIC", "setting": "[9]; Pseudomonas aeruginosa, read-out: MIC", "value": 1.6, "unit": "µg/mL"}, {"measurement": "MIC", "setting": "[10]; [20]", "value": 0.1, "unit": "µg/mL"}, {"measurement": "MIC", "setting": "[11]; [20]", "value": 0.05, "unit": "µg/mL"}, {"measurement": "MIC", "setting": "[12]; Streptococcus pneumoniae, read-out: MIC", "value": 0.025, "unit": "µg/mL"}, {"measurement": "MIC", "setting": "[13]; Streptococcus pyogenes, read-out: MIC", "value": 0.05, "unit": "µg/mL"}, {"measurement": "IC50", "setting": "[14]", "value": 88, "unit": "µg/mL"}]}, {"smiles": "C[C@@H](N)[C@H]1CCN(c2nc3c(cc2F)c(=O)c(C(=O)O)cn3C2CC2)C1", "note": "(mixture of isomers)", "values": [{"measurement": "MIC", "setting": "[1]", "value": 0.025, "unit": "µg/mL"}, {"measurement": "PD50", "setting": "[2]", "value": 2, "unit": "mg/kg"}, {"measurement": "PD50", "setting": "[3]", "value": 0.4, "unit": "mg/kg"}, {"measurement": "MIC", "setting": "[4]", "value": 0.05, "unit": "µg/mL"}, {"measurement": "MIC", "setting": "[5]", "value": 0.013, "unit": "µg/mL"}, {"measurement": "MIC", "setting": "[6]", "value": 0.05, "unit": "µg/mL"}, {"measurement": "Dose", "setting": "[15]", "value": 30, "unit": "mg/kg"}, {"measurement": "MIC", "setting": "[8]", "value": 0.1, "unit": "µg/mL"}, {"measurement": "MIC", "setting": "[9]", "value": 0.4, "unit": "µg/mL"}, {"measurement": "MIC", "setting": "[10]", "value": 0.025, "unit": "µg/mL"}, {"measurement": "MIC", "setting": "[11]", "value": 0.003, "unit": "µg/mL"}, {"measurement": "MIC", "setting": "[12]", "value": 0.003, "unit": "µg/mL"}, {"measurement": "Cytotoxicity", "setting": "[16]", "value": 33, "unit": "µg/mL"}, {"measurement": "ED50", "setting": "[17]", "value": 1, "unit": "mg/kg"}, {"measurement": "PD50", "setting": "[18]", "value": 3, "unit": "mg/kg"}, {"measurement": "MIC", "setting": "[13]", "value": 0.013, "unit": "µg/mL"}, {"measurement": "IC50", "setting": "[19]", "value": 2080, "unit": "nM"}]}]}
